Tested on: acetylated α-tubulin (AcTub) in QBI-293 cells
Assay: Acetyl-tubulin assay
Assay type: cell-based
Conditions: 1 or 10 μM
Summary of the method: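 QBI-293 cells kept at 37 °C, 5% CO₂, trypsinised and plated at 6 × 10⁵ cells/well, then exposed overnight-later to vehicle (DMSO) or test compound for 4 h. Lysis in RIPA with protease inhibitors, 1 mM PMSF and 1 μM TSA; 100000g spin, 30 min, 4 °C. BCA protein, then AcTub ELISA. Fold-change versus vehicle, at least triplicate, two-tailed unpaired t test.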

SMILES	elevation in AcTub without decrease of α-tubulin
Cc1nc(Cl)c(-c2c(F)cc(F)cc2F)n1-c1ccc(Cl)nc1 [Compound 74, 2-Chloro-5-(4-chloro-2-methyl-5-(2,4,6-trifluorophenyl)-1H-imidazol-1-yl)pyridine]	produce an elevation in AcTub at 1 or 10 μM without decreasing α-tubulin level
Fc1cc(F)c(-c2c(Cl)ncn2-c2ccc(Cl)cc2)c(F)c1 [Compound 54, 4-Chloro-1-(4-chlorophenyl)-5-(2,4,6-trifluorophenyl)-1H-imidazole]	produce an elevation in AcTub at 1 or 10 μM without decreasing α-tubulin level
COc1ccc(-n2cnc(Cl)c2-c2c(F)cc(F)cc2F)cc1 [Compound 59, 4-Chloro-1-(4-methoxyphenyl)-5-(2,4,6-trifluorophenyl)-1H-imidazole]	produce an elevation in AcTub at 1 or 10 μM without decreasing α-tubulin level
Cc1nc(Cl)n(-c2ccc(Cl)cc2)c1-c1c(F)ccc(F)c1F [Compound 36, 2-Chloro-1-(4-chlorophenyl)-4-methyl-5-(2,3,6-trifluorophenyl)-1H-imidazole]	produce an elevation in AcTub at 1 or 10 μM without decreasing α-tubulin level
Fc1cc(Cl)ccc1-n1cnc(Cl)c1-c1c(F)cccc1F [Compound 78, 4-Chloro-1-(4-chloro-2-fluorophenyl)-5-(2,6-difluorophenyl)-1H-imidazole]	produce an elevation in AcTub at 1 or 10 μM without decreasing α-tubulin level
COc1ccc(-n2c(-c3c(F)cc(F)cc3F)cnc2Cl)cc1 [Compound 60, 2-Chloro-1-(4-methoxyphenyl)-5-(2,4,6-trifluorophenyl)-1H-imidazole]	produce an elevation in AcTub at 1 or 10 μM without decreasing α-tubulin level
Cc1ncn(-c2ccc(Cl)cc2)c1-c1c(F)ccc(F)c1F [Compound 35, 1-(4-Chlorophenyl)-4-methyl-5-(2,3,6-trifluorophenyl)-1H-imidazole]	produce an elevation in AcTub at 1 or 10 μM without decreasing α-tubulin level
Fc1cccc(F)c1-c1c(Cl)ncn1-c1ccccc1Cl [Compound 102, 4-Chloro-1-(2-chlorophenyl)-5-(2,6-difluorophenyl)-1H-imidazole]	produce an elevation in AcTub at 1 or 10 μM without decreasing α-tubulin level
Fc1cc(-n2c(-c3c(F)ccc(F)c3F)cnc2Cl)ccc1Cl [Compound 72, 2-Chloro-1-(4-chloro-3-fluorophenyl)-5-(2,3,6-trifluorophenyl)-1H-imidazole]	produce an elevation in AcTub at 1 or 10 μM without decreasing α-tubulin level
Fc1ccc(Cl)c(F)c1-c1c(Cl)ncn1-c1ccc(Cl)cc1 [Compound 64, 4-Chloro-5-(3-chloro-2,6-difluorophenyl)-1-(4-chlorophenyl)-1H-imidazole]	produce an elevation in AcTub at 1 or 10 μM without decreasing α-tubulin level
Cc1ncn(-c2ccc(Cl)cc2)c1-c1c(F)ccc(Cl)c1F [Compound 29, 5-(3-Chloro-2,6-difluorophenyl)-1-(4-chlorophenyl)-4-methyl-1H-imidazole]	produce an elevation in AcTub at 1 or 10 μM without decreasing α-tubulin level
Cc1nc(C)n(-c2ccc(Cl)cc2)c1-c1c(F)ccc(Cl)c1F [Compound 31, 5-(3-Chloro-2,6-difluorophenyl)-1-(4-chlorophenyl)-2,4-dimethyl-1H-imidazole]	produce an elevation in AcTub at 1 or 10 μM without decreasing α-tubulin level

Same assay, conditions: QBI-293 cells, 1 and 10 μM

SMILES	MT activity (AcTub increase), inactive compounds
Fc1cccc(F)c1-c1cncn1-c1ccccc1 [Compound 52, 5-(2,6-Difluorophenyl)-1-phenyl-1H-imidazole]	do not cause a detectable increase in AcTub
Fc1ccc(-c2cnc(Cl)n2-c2ccc(Cl)cc2)cc1 [Compound 75, 2-Chloro-1-(4-chlorophenyl)-5-(4-fluorophenyl)-1H-imidazole]	essentially devoid of MT activity
Clc1ccc(-n2cncc2-c2ccccc2)cc1 [Compound 50, 1-(4-Chlorophenyl)-5-phenyl-1H-imidazole]	essentially devoid of MT activity
COc1ccc(F)c(-c2cncn2-c2ccc(Cl)cc2)c1F [Compound 49, 1-(4-Chlorophenyl)-5-(2,6-difluoro-3-methoxyphenyl)-1H-imidazole]	do not cause a detectable increase in AcTub
Fc1cc(F)c(-c2cncn2-c2ccc(Cl)cc2)c(F)c1 [Compound 25, 1-(4-Chlorophenyl)-5-(2,4,6-trifluorophenyl)-1H-imidazole]	do not cause a detectable increase in AcTub
COc1ccc(-n2cncc2-c2c(F)cc(F)cc2F)cc1 [Compound 26, 1-(4-Methoxyphenyl)-5-(2,4,6-trifluorophenyl)-1H-imidazole]	do not cause a detectable increase in AcTub
Fc1ccc(F)c(-c2c(Cl)ncn2-c2ccc(Cl)cc2)c1 [Compound 80, 4-Chloro-1-(4-chlorophenyl)-5-(2,5-difluorophenyl)-1H-imidazole]	inactive
Fc1cccc(F)c1-c1cncn1-c1ccccc1Cl [Compound 53, 1-(2-Chlorophenyl)-5-(2,6-difluorophenyl)-1H-imidazole]	do not cause a detectable increase in AcTub
Fc1cccc(F)c1-c1cncn1-c1ccc(OC(F)(F)F)cc1 [Compound 42, 5-(2,6-Difluorophenyl)-1-(4-(trifluoromethoxy)phenyl)-1H-imidazole]	do not cause a detectable increase in AcTub
Fc1cccc(F)c1-c1cncn1-c1ccc(Cl)cc1 [Compound 43, 1-(4-Chlorophenyl)-5-(2,6-difluorophenyl)-1H-imidazole]	do not cause a detectable increase in AcTub
Fc1ccc(-c2c(Cl)ncn2-c2ccc(Cl)cc2)cc1 [Compound 76, 4-Chloro-1-(4-chlorophenyl)-5-(4-fluorophenyl)-1H-imidazole]	essentially devoid of MT activity
Cc1cc(F)c(-c2cncn2-c2ccc(Cl)cc2)c(F)c1 [Compound 48, 1-(4-Chlorophenyl)-5-(2,6-difluoro-4-methylphenyl)-1H-imidazole]	do not cause a detectable increase in AcTub

From article PMC5483893 (Journal of Medicinal Chemistry, 2017)
